Measured values: PMC7226283 (Cancer Science, 2020)
Peptide text beside a SMILES is read from it. * marks the point of attachment. Cbz = O=C(OCc1ccccc1)*

Assays:
KRASm/TP53‐ HCT116 cells = experiment: MTS cell viability assay, KRASm/TP53‐ HCT116; format: cell-based; conditions: for recovery of the efficacy of L‐OHP on KRASm/TP53‐ HCT116 cells / cell growth rate of KRASm/TP53‐ HCT116 cells: Figure S2, Bay11‐7082 5 μM, TPCA1 20 μM, 72 hours; for recovery of the efficacy of L‐OHP on KRASm/TP53‐ HCT116 cells: MG132 0.5 μM with L‐OHP 4 μM; for cell growth rate of KRASm/TP53‐ HCT116 cells: MG132 0.5 μM; for IC50: read-out: IC50 on KRASm/TP53‐ HCT116 cells, MTS assay, 72 hours post-treatment, n = 3
How it was run: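 HCT116 KRASm/TP53- cells were grown in RPMI1640 with 10% FBS and 1% penicillin/streptomycin at 37°C, 5% CO2, and plated at 4 × 10^5 per well. After 24 h, Bay11-7082 (0, 5 μM), TPCA1 (0, 20 μM) or MG132 (0, 0.5 μM), all in DMSO, were added with L-OHP (0 or 4 μM). Viability was read by MTS after 72 h.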

KRASm/TP53w HCT116 cells = experiment: MTS cell viability assay, KRASm/TP53w HCT116; format: cell-based; conditions: read-out: IC50 on KRASm/TP53w HCT116 cells, 72 hours post-treatment, n = 3
How it was run: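 ATCC parental HCT116 (KRAS mutant/TP53 wild-type) grown in RPMI1640 with 10% FBS and 1% penicillin/streptomycin at 37°C, 5% CO2. Seeded at 4 × 10^5 cells/well; test compound in DMSO added after 24 h at six levels (0–10 μM or 0–25 μM series). Viability by MTS tetrazolium read-out after 72 h. IC50 reported as mean ± SD, n = 3.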

[1] = system: NF‐κB activity in KRASm/TP53w HCT116 cells; experiment: NF‐κB activity luciferase assay, KRASm/TP53w HCT116; format: cell-based; conditions: 3 hours treatment
How it was run: (§1)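 Reporter assay: cells seeded at 5 × 10^4/well. After 1 day, shifted to RPMI1640 with 1% FBS for 24 h. Cotransfected by lipofection with NF‑κB‑RE luc2P luciferase plasmid plus CMV‑β‑galactosidase plasmid. 3 h later, test compound added at various concentrations in 1% FBS medium for 3 h. Cells lysed; activity expressed as luciferase/β‑galactosidase.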

[2] = system: NF‐κB activity in KRASm/TP53‐ HCT116 cells; experiment: NF‐κB activity luciferase assay, KRASm/TP53‐ HCT116; format: cell-based; conditions: 3 hours treatment
How it was run: as §1

proteasome = experiment: Proteasome activity in vitro
Safety = format: in vivo, mice
How it was run: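 Female BALB/c nude mice (6 weeks old, 7-8 per group) received s.c. KRASm/TP53w HCT116 cells (4 × 10^6) and were grouped by stratified randomization on tumor volume on day 9 after implant (day 0). L-OHP was given i.p. on days 0, 3, 7, 10, 14 and 17; controls got saline 10 mL/kg. Body weight was taken on days 0, 7, 14 and 21, with hematology and biochemistry on day 21 blood. Mean ± SD; Student's t test.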

[3] = day 21, L‐OHP 8 mg/kg i.p. twice a week for 3 weeks
[4] = day 21, monotherapies compared to the control group, combination compared to L‐OHP monotherapy

Compound	recovery of the efficacy of L‐OHP on KRASm/TP53‐ HCT116 cells (KRASm/TP53‐ HCT116 cells)	cell growth rate of KRASm/TP53‐ HCT116 cells (KRASm/TP53‐ HCT116 cells)	IC50 (KRASm/TP53w HCT116 cells) [µM]	IC50 (KRASm/TP53‐ HCT116 cells) [µM]	other results
Cc1ccc(S(=O)(=O)/C=C/C#N)cc1 [Bay11‐7082]	did not recover the efficacy of L‐OHP	suppressed cell growth rates	–	–	–
CC(C)C[C@@H](C=O)NC(=O)[C@H](CC(C)C)NC(=O)[C@H](CC(C)C)NC(=O)OCc1ccccc1 [MG132] (Cbz-Leu-Leu-Leu-aldehyde)	–	suppressed cell growth rates	–	–	–
curcumin	–	–	20	17.4	NF‐κB activity (luciferase/β‐galactosidase) [1]: suppressed NF‐κB activity in a dose‐dependent manner; NF‐κB activity (luciferase/β‐galactosidase) [2]: suppressed NF‐κB activity in a dose‐dependent manner; proteasome activity in vitro (proteasome): suppresses proteasome activity
NC(=O)Nc1sc(-c2ccc(F)cc2)cc1C(N)=O [TPCA1]	did not recover the efficacy of L‐OHP	suppressed cell growth rates	–	–	–
O=C1[O][Pt]2([NH][C@@H]3CCCC[C@H]3[NH]2)[O]C1=O [L‐OHP, oxaliplatin]	–	–	1.7	4.8	hemoglobin compared to the control group (Safety; [3]): significantly decreased; platelet count compared to the control group (Safety; [3]): significantly decreased; white blood cell count compared to the control group (Safety; [3]): significantly decreased; ALT level (Safety; [4]): elevated; AST level (Safety; [4]): elevated
